Test results published in ChEMBL document CHEMBL1130979, “Synthesis, X-ray crystal structure, and biological activity of FR186054, a novel, potent, orally active inhibitor of acyl-CoA:cholesterol O-acyltransferase (ACAT) bearing a pyrazole ring” (Bioorg Med Chem Lett, 1998).

Assays:
Format in all cases: functional
Rattus norvegicus [1] = test: Hypocholesterolemic activity to reduce plasma total cholesterol level by 50% after dietary administration in cholesterol-fed rats; details: feed or water
Method in brief: (§1)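 Male rats (n = 4) received compound admixed in diet supplemented with 1% cholesterol and 0.5% cholic acid for 7 days. Plasma total cholesterol then measured, percent change vs control calculated. Reported as percent reduction at the dose given or as ED50 (dose lowering total cholesterol by 50%). Significance by unpaired two-tailed Student's t-test.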

Rattus norvegicus [2] = test: Hypocholesterolemic activity by administration of gavage in PEG400 as a vehicle in cholesterol-fed rats.; details: po
Method in brief: (§2)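 Male rats (n = 4) made hypercholesterolemic on diet with 1% cholesterol and 0.5% cholic acid for 2 days. Compound then dissolved in PEG400 and given orally by gavage once daily in the evening for 3 days, cholesterol-enriched diet continued. Plasma total cholesterol measured; ED50 = dose lowering plasma total cholesterol by 50% of control.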

Rattus norvegicus [3] = test: Percent reduction in total cholesterol at less than 0.1 mg/kg dose; method in brief: as §1
Rattus norvegicus [4] = test: Hypocholesterolemic activity by administration of gavage in PEG400 as a vehicle in cholesterol-fed rats; details: po; method in brief: as §2
Rattus norvegicus [5] = test: Percent reduction in total cholesterol at greater than 1 mg/kg dose; method in brief: as §1

Structure (SMILES)	ED50 (Rattus norvegicus [1]) [mg/kg]	ED50 (Rattus norvegicus [2]) [mg/kg]	Reduction (Rattus norvegicus [3]) [%]	ED50 (Rattus norvegicus [4]) [mg/kg]	Reduction (Rattus norvegicus [5]) [%]
CSc1cc(C)nc(SC)c1NC(=O)N(Cc1ccccc1)Cc1cccc(-c2cc[nH]n2)c1	0.046	0.44			
CSc1cc(C)nc(SC)c1NC(=O)N(Cc1ccc(N(C)C)cc1)Cc1cccc(-c2cc[nH]n2)c1	< 0.1		61		
O=C(Nc1c(F)cc(F)cc1F)N(Cc1ccccc1)Cc1cccc(-c2cc[nH]n2)c1	0.096			8.6	
CSc1cc(C)nc(SC)c1NC(=O)N(Cc1ccc(F)cc1)Cc1cccc(-c2cc[nH]n2)c1	< 0.1		66		
Cc1cc(C)c(NC(=O)N(Cc2ccccc2)Cc2cccc(-c3cc[nH]n3)c2)c(C)c1	> 1				36
COc1ccc(CN(Cc2cccc(-c3cc[nH]n3)c2)C(=O)Nc2c(SC)cc(C)nc2SC)cc1	< 0.1		81		
CCCCCCCN(Cc1ccc(CC(C)(C)C)cc1)C(=O)Nc1ccc(F)cc1F [CL-277082]	5				
